Laboratory results published in article PMC5437736 (Molecular Therapy. Methods & Clinical Development, 2017).
Non-standard residues stand in square brackets, D forms with d. No end group written: not given here. Dmt = Cc1cc(O)cc(C)c1C[C@H](N)C(=O)O; Orn = NCCC[C@H](N)C(=O)O

Assays:
[1] = test system: mitochondrial membrane potential in HeLa 705 cells; assay: Mitochondrial membrane potential; assay type: cell-based, human; details: 5 μM peptide 24 hr, TMRE fluorescence, n = 3; for mitochondrial membrane potential (Δψm) with H2O2 (oxidative stress): H2O2 200 μM for 2 hr
Method in brief: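 HeLa 705 cells seeded 24 hr ahead and treated 24 hr with peptide. In the stress arm, a 2 hr H2O2 exposure preceded the 24 hr incubation at 37°C, 5% CO2. TMRE added at 400 nM final for 30 min in the dark, then PBS wash and 0.2% BSA in PBS. Read at ex 549/em 575 nm, as percent of untreated cells or untreated + H2O2. FCCP and H2O2 served as controls. Mean ± SD of three experiments; one-way ANOVA.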

[2] = read-out: EC50 of the hydroxyl radical scavenging reaction; cited from earlier work
different cell lines = details: high concentration (100 μM); cited from earlier work
HeLa 705 cells [3] = assay: Subcellular uptake by spectrofluorometry after isolation of mitochondria; assay type: cell-based, human; details: 5 μM, 24 hr; for compartment of main accumulation: membranes, cytosol, mitochondria fractions
Method in brief: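 HeLa 705 cells grown in flasks for 24 hr, treated 24 hr with fluorescein-labelled peptide, then scraped at about 90% confluence. Reagent-based kit with differential centrifugation (700 × g 10 min, then 12,000 × g 15 min, 4°C) gave membrane, cytosol and mitochondrial fractions. Fluorescein read at […] and normalised to untreated cells. Mean ± SD of three experiments; one-way ANOVA.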

[4] = Solubility in MilliQ water; assay type: physicochemical; details: compared with unlabelled peptide
[5] = test system: mitochondrial superoxide in HeLa 705 cells; assay: Superoxide anion scavenging assay; assay type: cell-based, human; details: 5 μM, 24 hr, MitoSOX fluorescence, mean of three experiments
Method in brief: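 HeLa 705 cells seeded at 7 × 10³ per well, recovered 24 hr, then exposed to peptide for 24 hr. MitoSOX Red working solution in HBSS/Ca/Mg added for 10 min at 37°C, 5% CO2, in the dark. Cells washed with 0.2% BSA in PBS and read at ex 510/em 580 nm. Signal normalised to antimycin A-treated cells or to a reference peptide. Mean ± SD of three experiments.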

Dynamic light scattering = assay type: physicochemical; details: MilliQ H2O or cell culture media, 5 μM
Method in brief: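 Test compound dissolved either in DMEM with 10% FBS or in MilliQ water adjusted to pH 7.4. Dynamic light scattering gave hydrodynamic mean diameter and zeta potential. Data plotted as size distribution by intensity.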

HeLa 705 cells [6] = assay: Fluorescence microscopy, cellular uptake and localization; assay type: cell-based, human; details: carboxyfluorescein-labelled peptide 5 μM, 4 hr, 200 nM TMRE
Method in brief: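 HeLa 705 cells given carboxyfluorescein-labelled peptides for 4 hr; untreated cells got fresh medium in parallel. Mitochondria stained with 200 nM TMRE (20 min at 37°C per methods; added 30 min pre-imaging per legend) and nuclei with Hoechst 33342 (10 min). Inverted fluorescence microscope with 10×/40× dry and 63× oil objectives, held at 36 ± 1°C. Excitation/emission: Hoechst 346/497 nm, FAM 494/519 nm, TMRE 535/575 nm.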

HeLa 705 cells [7] = assay: WST-1 cell proliferation/viability assay; assay type: cell-based, human; details: 20% DMSO in complete growth medium, 24 hr, positive control
Method in brief: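 Cells seeded at 7 × 10³ per well 24 hr ahead, then exposed 24 hr to peptide at several concentrations in complete medium. WST-1 added at 1:10 final dilution after 20 hr and incubated 4 hr. Plate shaken 1 min; formazan read at 450 nm against 650 nm reference. Controls: 20% DMSO (v/v) for 24 hr and H2O2 at two levels. Mean of at least three experiments with SD.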

cells = details: 1-hr treatment with 1 mM of GSH; cited from earlier work

For “Y(Me)ECG-NH2 (N-terminus assumed; SMILES COc1ccc(C[C@H](N)C(=O)N[C@@H](CCC(=O)O)C(=O)N[C@@H](CS)C(=O)NCC(N)=O)cc1) [UPF25]”, the “mitochondrial membrane potential (Δψm) without H2O2” value [1] is given as “decreased”, the “mitochondrial membrane potential (Δψm) with H2O2 (oxidative stress)” value [1] is given as “partially rescue” and the EC50 [2] is given as ~30 nM. The “effect on viability of different cell lines” value (different cell lines) was “did not affect the viability”.
For “FAM-D-Arg-Dmt-Orn-Phe-Tyr(Me)-Glu-Cys-Gly-NH2 [FAM-mtgCPP]”, the “presence in membranes fraction” value (HeLa 705 cells [3]; carboxyfluorescein F.I.) was “same extent as FAM-mtCPP1”, the “compartment of main accumulation” value (HeLa 705 cells [3]) was “mainly accumulated in the mitochondria” and the “effect of the carboxyfluorescein moiety on solubility” value (“effect … on solubility” below) [4] was “did not decrease the solubility”.
For FAM-D-Arg-Dmt-Orn-Phe-NH2 [FAM-mtCPP1], the “increase in cytosol fraction between FAM-UPF25 and FAM-mtCPP1” value (HeLa 705 cells [3]; carboxyfluorescein F.I., direction not given) was 2 fold and the “effect … on solubility” value [4] was “did not decrease the solubility”.
For “[dR][Dmt][Orn]FY(Me)ECG-NH2 (N-terminus assumed; SMILES COc1ccc(C[C@H](NC(=O)[C@H](Cc2ccccc2)NC(=O)[C@H](CCCN)NC(=O)[C@H](Cc2c(C)cc(O)cc2C)NC(=O)[C@H](N)CCCNC(=N)N)C(=O)N[C@@H](CCC(=O)O)C(=O)N[C@@H](CS)C(=O)NCC(N)=O)cc1) [mtgCPP]”, the “mitochondrial membrane potential (Δψm) with H2O2 (oxidative stress)” value [1] was “close to the healthy situation”, the “improvement of superoxide anion scavenging ability compared with UPF25” value [5] was 3 fold and the “improvement of superoxide anion scavenging ability compared with mtCPP1” value [5] was 2 fold. The “aggregation (from DLS size)” value (Dynamic light scattering) was “forming aggregates” and the “mitochondrial localization (merge with TMRE)” value (HeLa 705 cells [6]) was “partially targets the mitochondria”.
In the case of FAM-Tyr(Me)-Glu-Cys-Gly-NH2 [FAM-UPF25], the “compartment of main accumulation” value (HeLa 705 cells [3]) is reported as “mainly accumulates in membranes” and the “effect … on solubility” value [4] is reported as “slightly decreased”.
In the case of `C[S+](C)[O-]` [DMSO], the cell viability (HeLa 705 cells [7]) is reported as “approximately 20%”.
In the case of glutathione [GSH], the “uptake of GSH in cells” value (cells) is listed as “≈ 1.5 μM”.
